Laboratory results taken from ChEMBL document CHEMBL2407002, “Simplification of antitumoral phenanthroindolizidine alkaloids: short synthesis of cytotoxic indolizidinone and pyrrolidine analogs” (2013).
Active and inactive are the calls of the source. The rule behind the calls is not given here.

Assays:
SH-SY5Y [1] = experiment: Cytotoxicity against human SH-SY5Y cells assessed as cell viability at 30 uM after 48 hrs by trypan blue staining-based assay; type: functional
How it was run: (§1)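 Indolizidinone series: MCF-7 grown in DMEM phenol red and SHSY-5Y in DMEM/F12 Ham's, each with 10% FBS, at 37 °C under 5% CO2 to 80% confluence. About 10 × 10⁶ cells were seeded, grown 24 h, then exposed 24 or 48 h to vehicle (0.05% DMSO) or increasing compound concentrations in DMSO. Viable cells were counted by trypan blue staining on a Vi-Cell-XR analyzer.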

MCF7 [2] = experiment: Cytotoxicity against human MCF7 cells assessed as cell viability at 30 uM after 48 hrs by trypan blue staining-based assay; type: functional; how it was run: as §1
SH-SY5Y [3] = experiment: Cytotoxicity against human SH-SY5Y cells assessed as cell mortality at 30 uM after 48 hrs by trypan blue exclusion assay; type: functional, cell-based
How it was run: (§2)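 Pyrrolidine series: MCF-7 in DMEM and SHSY-5Y in DMEM/F12 with 10% FBS, grown to 70% confluence. Compounds in DMSO (0.05%) were added at 10 µM for 24 h or 30 µM for 48 h, with DMSO (0.05%) vehicle controls for the same period. Mortality was derived from trypan blue counts. Data are mean ± SEM of 5-6 assays, analysed by one-way ANOVA followed by Student's t test versus vehicle.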

MCF7 [4] = experiment: Cytotoxicity against human MCF7 cells assessed as cell mortality at 10 uM after 24 hrs by trypan blue exclusion assay; type: functional, cell-based; how it was run: as §2
SH-SY5Y [5] = experiment: Cytotoxicity against human SH-SY5Y cells assessed as cell mortality at 10 uM after 24 hrs by trypan blue exclusion assay; type: functional, cell-based; how it was run: as §2
MCF7 [6] = experiment: Cytotoxicity against human MCF7 cells assessed as cell mortality at 30 uM after 48 hrs by trypan blue exclusion assay relative to control; type: functional
How it was run: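 MCF-7 cells were cultured in DMEM + 10% FBS to 70% confluence. Compound was dissolved in DMSO (0.05%) and added to the medium for 48 h. Controls received 0.05% DMSO for the same period. Total cells, viable cells and mortality were calculated per compound and dose. Results are given as mean ± SEM of 5–6 assays, analysed by one-way ANOVA then Student's t test.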

SH-SY5Y [7] = experiment: Cytotoxicity against human SH-SY5Y cells after 24 to 48 hrs by trypan blue exclusion assay; type: functional, cell-based; how it was run: as §1
MCF7 [8] = experiment: Cytotoxicity against human MCF7 cells after 24 to 48 hrs by trypan blue exclusion assay; type: functional, cell-based; how it was run: as §1
MCF7 [9] = experiment: Cytotoxicity against human MCF7 cells assessed as cell death at 30 uM after 48 hrs by trypan blue staining-based assay relative to control; type: functional
How it was run: (§3)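 Cells grown at 37 °C, 5% CO2 to 80% confluence: MCF-7 in phenol red DMEM + 10% FBS, SH-SY5Y in DMEM/F12 Ham's + 10% FBS. About 10 × 10⁶ cells were seeded and grown 24 h, then exposed 48 h to compound in […] or to vehicle (0.05% DMSO). Viable cells were counted by trypan blue staining on an automated analyzer. Compared with vehicle.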

SH-SY5Y [10] = experiment: Cytotoxicity against human SH-SY5Y cells assessed as change in cell morphology at 30 uM after 48 hrs; type: functional, cell-based
How it was run: (§4)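 Cells were treated at 30 µM (0.05% DMSO vehicle controls) and examined microscopically over time, from 6 h up to 48 h. Changes scored were cell and nuclear volume, nucleolar refringency and cytoplasm vacuolization, compared with vehicle-treated cells.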

[11] = Cytotoxicity against human SH-SY5Y cells assessed as cell death at 30 uM after 48 hrs by trypan blue staining-based assay relative to control; type: functional; how it was run: as §3
MCF7 [12] = experiment: Cytotoxicity against human MCF7 cells assessed as change in cell morphology at 30 uM after 48 hrs; type: functional, cell-based; how it was run: as §4
MCF7 [13] = experiment: Cytotoxicity against human MCF7 cells assessed as increase in nuclear volume at 30 uM; type: functional, cell-based; conditions: TDE = time-dependent effect; how it was run: as §4
MCF7 [14] = experiment: Cytotoxicity against human MCF7 cells assessed as increase in cellular volume at 30 uM; type: functional, cell-based; conditions: TDE = time-dependent effect; how it was run: as §4
MCF7 [15] = experiment: Cytotoxicity against human MCF7 cells assessed as cytoplasm vacuolization at 30 uM; type: functional, cell-based; conditions: TDE = time-dependent effect; how it was run: as §4
MCF7 [16] = experiment: Cytotoxicity against human MCF7 cells assessed as nucleolar refringency at 30 uM; type: functional, cell-based; conditions: TDE = time-dependent effect; how it was run: as §4

In the case of `O=C1C(c2ccccc2)=C(c2ccc(-c3ccccc3)cc2)C[C@@H]2C[C@@H](O)CN12`, the Activity (SH-SY5Y [1]) is reported as “Active” and the Activity (MCF7 [2]) is reported as “Active”.

With `O=C(CC1C[C@@H](O)CN1C(=O)Cc1ccccc1)c1ccco1` (stereo not given in full) the Activity (SH-SY5Y [3]) was “Active”, the Activity (MCF7 [4]) was “Active” and the Activity (SH-SY5Y [5]) was “Active”. The Activity (MCF7 [6]) was “Active”.

With `O=C1C(c2ccccc2)=C(c2ccco2)C[C@@H]2C[C@@H](O)CN12` the Activity (SH-SY5Y [1]) was “Active” and the Activity (MCF7 [2]) was “Active”.

With `O=C1C(c2ccccc2)=C(c2ccccc2)C[C@H]2C[C@@H](O)CN12` the Activity (MCF7 [2]) was “Active”.

With `O=C1C(c2ccccc2)=C(c2ccc3ccccc3c2)C[C@H]2C[C@@H](O)CN12` the Activity (MCF7 [2]) was “Active”.

In the case of `O=C(C[C@@H]1C[C@@H](O)CN1C(=O)Cc1ccccc1)c1ccco1`, the Activity (SH-SY5Y [7]) is reported as “Dose-dependent effect” and the Activity (MCF7 [8]) is reported as “Dose-dependent effect”.

For `O=C(C[C@@H]1C[C@@H](O)CN1C(=O)Cc1ccccc1)c1ccc(-c2ccccc2)cc1`, the Activity (MCF7 [4]) was “Active”, the Activity (MCF7 [6]) was “>=80%” and the Activity (SH-SY5Y [7]) was “Dose-dependent effect”. For the same compound, the Activity (MCF7 [8]) was “Dose-dependent effect”.

In the case of `Cn1cccc1C1=C(c2ccccc2)C(=O)N2C[C@H](O)C[C@@H]2C1`, the Activity (SH-SY5Y [1]) is reported as “Active” and the Activity (MCF7 [2]) is reported as “Active”.

With `O=C1C(c2ccccc2)=C(c2ccc(-c3ccccc3)cc2)C[C@H]2C[C@@H](O)CN12` the Activity (MCF7 [9]) was 80%, the Activity (SH-SY5Y [1]) was “Active” and the Activity (MCF7 [2]) was “Active”. For the same compound, the Activity (SH-SY5Y [10]) was “Active”, the Activity [11] was 80% and the Activity (MCF7 [12]) was “Active”.

For `O=C1C(c2ccccc2)=C(c2ccccc2)C[C@@H]2C[C@@H](O)CN12`, the Activity (MCF7 [2]) was “Active”.

In the case of `COc1ccc(C2=C(c3ccccc3)C(=O)N3C[C@H](O)C[C@@H]3C2)cc1`, the Activity (MCF7 [2]) is reported as “Active”.

For `O=C(C[C@H]1C[C@@H](O)CN1C(=O)Cc1ccccc1)c1ccco1`, the Activity (SH-SY5Y [3]) was “Active”, the Activity (MCF7 [4]) was “Active” and the Activity (SH-SY5Y [5]) was “Active”. The Activity (MCF7 [6]) was “Active”.

For `O=C1C(c2ccccc2)=C(c2ccc(Br)cc2)C[C@@H]2C[C@@H](O)CN12`, the Activity (SH-SY5Y [1]) was “Active” and the Activity (MCF7 [2]) was “Active”.

With `O=C1C(c2ccccc2)=C(c2ccc3ccccc3c2)C[C@@H]2C[C@@H](O)CN12` the Activity (SH-SY5Y [1]) was “Active” and the Activity (MCF7 [2]) was “Active”.

With `COc1ccc(C2=C(c3ccccc3)C(=O)N3C[C@H](O)C[C@H]3C2)cc1` the Activity (SH-SY5Y [1]) was “Active” and the Activity (MCF7 [2]) was “Active”.

With `Cn1cccc1C(=O)CC1C[C@@H](O)CN1C(=O)Cc1ccccc1` (stereo not given in full) the Activity (SH-SY5Y [3]) was “Active”, the Activity (MCF7 [4]) was “Active” and the Activity (SH-SY5Y [5]) was “Active”. For the same compound, the Activity (MCF7 [6]) was “Active”.

With `O=C1C(c2ccccc2)=C(c2ccco2)C[C@H]2C[C@@H](O)CN12` the Activity (MCF7 [2]) was “Active”.

With `O=C1C(c2ccccc2)=C(c2ccc(Br)cc2)C[C@H]2C[C@@H](O)CN12` the Activity (MCF7 [2]) was “Active”.

For `Cn1cccc1C1=C(c2ccccc2)C(=O)N2C[C@H](O)C[C@H]2C1`, the Activity (SH-SY5Y [1]) was “Active” and the Activity (MCF7 [2]) was “Active”.

With `COc1ccc(C(=O)CC2C[C@@H](O)CN2C(=O)Cc2ccccc2)cc1` (stereo not given in full) the Activity (SH-SY5Y [3]) was “Active”, the Activity (MCF7 [4]) was “Active” and the Activity (SH-SY5Y [5]) was “Active”. For the same compound, the Activity (MCF7 [6]) was “Active”.

In the case of `O=C(C[C@H]1C[C@@H](O)CN1C(=O)Cc1ccccc1)c1ccc(-c2ccccc2)cc1`, the Activity (MCF7 [4]) is reported as “Active”, the Activity (MCF7 [13]) is reported as “tde” and the Activity (MCF7 [14]) is reported as “tde”. The Activity (MCF7 [6]) was “>=80%”, the Activity (MCF7 [15]) was “tde” and the Activity (MCF7 [16]) was “tde”. For the same compound, the Activity (SH-SY5Y [10]) was “Active”, the Activity (SH-SY5Y [7]) was “Dose-dependent effect” and the Activity (MCF7 [8]) was “Dose-dependent effect”.

In the case of `O=C(CC1C[C@@H](O)CN1C(=O)Cc1ccccc1)c1ccc(Br)cc1` (stereo not given in full), the Activity (SH-SY5Y [3]) is reported as “Active”, the Activity (MCF7 [4]) is reported as “Active” and the Activity (SH-SY5Y [5]) is reported as “Active”. For the same compound, the Activity (MCF7 [6]) was “Active”.

For `Cn1cccc1C(=O)C[C@@H]1C[C@@H](O)CN1C(=O)Cc1ccccc1`, the Activity (SH-SY5Y [3]) was “Active”, the Activity (MCF7 [4]) was “Active” and the Activity (SH-SY5Y [5]) was “Active”. For the same compound, the Activity (MCF7 [6]) was “Active”.
